Here are results for one substance from PMC2871304 (Biochemistry, 2010).

One data set addresses neprilysin (NEP) (Homo sapiens, UniProt P08473). As to the kind of experiment: Enzymatic degradation of Aβ fibrils by neprilysin. The data set is classed as in vitro ADME. The following applies: NEP 50 μg/mL, 48 h, 0.1 M phosphate buffer pH 7.4, 37°C; AFM. The procedure, abridged: (§1)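 Fibrils were made from Aβ(1-42): 5 mM in DMSO, sonicated 10 min at 37°C, diluted to 100 μM in 10 mM HCl, sonicated 30 min, filtered through 10,000 MWCO, then held 2 days at 37°C. After enzyme treatment, fibrils on gold-coated substrates were imaged by tapping-mode AFM in air with a 3 N/m silicon cantilever. Tip-convolution calibration gave true dimensions.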

A short description of data set [1]: MFTIR, secondary structure of microfibrils in air. The following applies: amide I region deconvoluted. In kind it is physicochemical. The procedure, abridged:
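Aβ(1-42) fibrils, formed by incubating 100 μM peptide in dilute HCl for 2 days at 37°C, were deposited on gold-coated substrates. Infrared microscopy was done in reflection mode at 4 cm−1 resolution with a liquid-nitrogen-cooled MCT detector.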

The nature of data set [2]: Circular dichroism, secondary structure content. The data set is classed as physicochemical. The following applies: CD at 37°C, filtered (10K MWCO) samples. The procedure, abridged: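 Microfibrils were measured by CD at 37°C before and after enzymatic degradation (24 or 48 h). Spectra were taken at 12 nm·sec−1 and 1 nm resolution, with 4 scans averaged. Enzyme-only solutions were subtracted. Data were expressed as molar residue ellipticity using 42 residues and 0.3 mM peptide. Secondary-structure content was estimated by a published method.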

The target of data set [3] is insulin degrading enzyme (IDE) (Homo sapiens, UniProt P14735). Briefly: Enzymatic degradation of Aβ fibrils by insulin degrading enzyme. The following applies: IDE 50 μg/mL, 48 h, 0.1 M phosphate buffer pH 7.4, 37°C; AFM. The data set is classed as in vitro ADME. Put shortly:
as §1

A further data set has as its system protease XIV. Briefly: Enzymatic degradation of Aβ fibrils by protease XIV. In kind it is in vitro ADME. The settings on record: protease XIV 100 μg/mL, 24 h, 0.1 M phosphate buffer pH 7.4, 37°C; MALDI-TOF. Put shortly:
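Fibrils from 100 μM Aβ(1-42) were aged 2 days at 37°C, then digested with the enzyme. Products (about 1 μg/mL peptide) were mixed with saturated sinapic acid in ACN/0.1% TFA (1:2) and run by MALDI-TOF over 20–5000 Da. Enzyme alone served as control. Cleavage patterns were inferred from substrate specificity (C-terminal to aromatic and basic residues) and fragment masses.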

Chain of neprilysin (NEP) (P08473 whole entry, species assumed): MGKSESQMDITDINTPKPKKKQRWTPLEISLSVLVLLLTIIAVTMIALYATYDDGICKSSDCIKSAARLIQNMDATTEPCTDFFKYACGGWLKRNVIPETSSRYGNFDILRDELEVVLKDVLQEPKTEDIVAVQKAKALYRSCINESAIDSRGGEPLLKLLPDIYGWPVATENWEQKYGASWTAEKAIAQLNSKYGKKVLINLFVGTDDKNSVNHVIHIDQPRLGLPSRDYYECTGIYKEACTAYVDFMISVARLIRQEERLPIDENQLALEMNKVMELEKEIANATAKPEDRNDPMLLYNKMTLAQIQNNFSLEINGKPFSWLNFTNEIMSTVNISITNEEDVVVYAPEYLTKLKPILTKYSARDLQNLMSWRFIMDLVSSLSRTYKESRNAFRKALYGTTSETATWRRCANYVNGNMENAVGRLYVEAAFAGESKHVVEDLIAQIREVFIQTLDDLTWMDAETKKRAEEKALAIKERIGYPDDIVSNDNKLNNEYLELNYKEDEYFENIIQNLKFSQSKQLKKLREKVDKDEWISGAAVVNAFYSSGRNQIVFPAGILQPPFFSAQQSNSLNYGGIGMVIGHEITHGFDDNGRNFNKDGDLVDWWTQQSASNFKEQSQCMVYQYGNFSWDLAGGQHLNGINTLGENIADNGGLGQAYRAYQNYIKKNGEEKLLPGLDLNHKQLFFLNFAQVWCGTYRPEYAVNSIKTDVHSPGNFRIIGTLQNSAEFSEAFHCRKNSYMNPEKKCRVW

Regarding “Aβ microfibrils: Fibrils of purchased Aβ(1-42) peptide, incubated in DMSO/10 mM HCl at 37°C for 2 days”, the “degradation on exposure to NEP” value with neprilysin (NEP) is given as “almost no significant degradation”. Also, in data set [1], the “alpha-helix and random coil content” value is on record as 12±2%; the beta-sheet content is recorded as 71±8%; the turns content is reported as 17±5%. In addition, the “beta-strand structures, filtered samples” value in data set [2] is reported as 18±3%. Besides, the “degradation on exposure to IDE” value in data set [3] is reported as “almost no significant degradation”. For the same substance, in the data set with protease XIV, the “full-length Aβ(1-42) after degradation by protease XIV” value was “no full-length Aβ(1-42) peptides”.
